Reference: PMC3508427 (The British journal of nutrition, 2009)

How the values were obtained:
[1] = assay type: in vivo, human; conditions: orange juice, n 129, linear model
Procedure, shortened: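 Extended cohort of 129 subjects given a single 300 g orange juice dose. Urine collected as 24 h fractions: the day before, then for 48 h after, into bottles holding 1 g ascorbic acid. Volumes recorded. Urine (pH 5·0) hydrolysed with β-glucuronidase (10 000 units) and sulfatase (1000 units) for 2 h at 37°C, with galangin as internal standard. Measured by C18 SPE and HPLC, expressed as % of flavanone dose.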

[2] = Plasma pharmacokinetics of total flavanones; assay type: in vivo, human; conditions: fruit or juice
Procedure, shortened: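 Randomised cross-over in twenty volunteers on a flavonoid-avoidance diet, given single orange juice (300 g) or fruit portions. Drinking withheld 1·5 h and eating 4 h. Heparinised blood taken at 15, 30, 45 min and 1–48 h, centrifuged, and ascorbate added (final 1 mM). Plasma (pH 5·0) hydrolysed with β-glucuronidase and sulfatase for 2 h at 37°C. Total naringenin and hesperetin measured by C18 SPE and reversed-phase HPLC.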

[3] = cited from earlier work
[4] = cited from earlier work; remark: listed apart in the source

Structure (SMILES): COc1ccc([C@@H]2CC(=O)c3c(O)cc(O)cc3O2)cc1O [hesperetin]
- decrease in urinary excretion between the ages of 20 and 80 years [1]: 4%
- time of major peak in plasma profile [2]: about 6 h

Structure (SMILES): COc1ccc([C@@H]2CC(=O)c3c(O)cc(O[C@@H]4O[C@H](CO[C@@H]5O[C@@H](C)[C@H](O)[C@@H](O)[C@H]5O)[C@@H](O)[C@H](O)[C@H]4O)cc3O2)cc1O [hesperidin, 7-O-rutinoside of hesperetin]
- mean urinary yield [3]: > 8%
- time to peak plasma concentration [4]: about 6 h

Structure (SMILES): O=C1C[C@@H](c2ccc(O)cc2)Oc2cc(O)cc(O)c21 [naringenin]
- time of major peak in plasma profile [2]: about 6 h

Structure (SMILES): C[C@@H]1O[C@@H](O[C@H]2[C@H](Oc3cc(O)c4c(c3)O[C@H](c3ccc(O)cc3)CC4=O)O[C@H](CO)[C@@H](O)[C@@H]2O)[C@H](O)[C@H](O)[C@H]1O [naringin]
- mean urinary yield [3]: > 8%
- time to peak plasma concentration [4]: about 6 h

Structure (SMILES): OC[C@H]1O[C@@H](Oc2cc3c(O)cc(O)cc3[o+]c2-c2ccc(O)cc2)[C@H](O)[C@@H](O)[C@@H]1O [pelargondin-3-glucoside]
- time to peak plasma concentration [4]: about 1 h

Structure (SMILES): C[C@@H]1O[C@@H](OC[C@H]2O[C@@H](Oc3c(-c4ccc(O)c(O)c4)oc4cc(O)cc(O)c4c3=O)[C@H](O)[C@@H](O)[C@@H]2O)[C@H](O)[C@H](O)[C@H]1O [rutin, quercetin rutinoside]
- time to peak plasma concentration [4]: about 6 h
